These results are taken from ChEMBL document CHEMBL1156226, “Synthesis and structure-activity relationship studies of peptidomimetic PKB/Akt inhibitors: the significance of backbone interactions” (Bioorg Med Chem, 2010).

Square brackets hold non-standard residues; d marks the D form. Peptide text beside a SMILES is read from it. Gly(N-4-hydroxybenzyl) = O=C(O)CNCc1ccc(O)cc1; Gly(N-(CH2)3-guanidino) = N=C(N)NCCCNCC(=O)O; hLeu = CC(C)CC[C@H](N)C(=O)O; NMeNva = CCC[C@H](NC)C(=O)O; Nva = CCC[C@H](N)C(=O)O; Dap = NC[C@H](N)C(=O)O; NPrGly = CCCNCC(=O)O

The target in assay [1] is T1, RAC-alpha serine/threonine-protein kinase (Homo sapiens, UniProt P31749). Description: Inhibition of PKB at 5 uM by radioactive kinase assay relative to control. In a few lines: (§1)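 PKB/Akt enzyme HisAPHPKBEEEFlag, partly purified in one step on Ni-NTA agarose. The radioactive kinase reaction contains 50 mM Hepes pH 7.4, 0.1 mM EGTA, 0.1% 2-mercaptoethanol, 10 mM magnesium acetate, 3 uM RPRTSSF peptide substrate, 10 uM [γ32P]ATP and 0.005 units enzyme. Inhibition is given as percent reduction of activity against a no-inhibitor control. IC50 values, with 95% confidence ranges, come from curve fitting.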

The target of assay [2] is T1, RAC-alpha serine/threonine-protein kinase. The assay is described as follows: Inhibition of PKB at 100 uM by radioactive kinase assay relative to control. In short, it runs like this: as §1

T1 sequence (P31749 whole entry): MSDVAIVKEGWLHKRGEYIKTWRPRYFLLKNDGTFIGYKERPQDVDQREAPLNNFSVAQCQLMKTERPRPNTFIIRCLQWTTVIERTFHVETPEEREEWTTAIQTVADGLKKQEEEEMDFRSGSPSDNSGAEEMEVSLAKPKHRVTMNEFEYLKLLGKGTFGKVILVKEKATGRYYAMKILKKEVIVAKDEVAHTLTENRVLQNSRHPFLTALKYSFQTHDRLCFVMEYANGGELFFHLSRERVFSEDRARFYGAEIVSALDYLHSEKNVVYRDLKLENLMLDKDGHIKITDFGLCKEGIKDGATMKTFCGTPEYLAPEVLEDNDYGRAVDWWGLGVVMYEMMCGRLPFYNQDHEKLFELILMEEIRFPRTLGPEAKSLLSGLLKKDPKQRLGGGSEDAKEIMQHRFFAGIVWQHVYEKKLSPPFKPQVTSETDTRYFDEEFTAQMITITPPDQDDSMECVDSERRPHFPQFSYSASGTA

As usually defined, the inhibition is the percentage by which the read-out fell short of the control. Regarding `CCC[C@H](NC(=O)[C@H](CCCNC(=N)N)NC(=O)[C@@H]1CCCN1C(=O)[C@@H](N)CCCNC(=N)N)C(=O)N[C@@H](Cc1ccc(O)cc1)C(=O)N[C@@H](CN)C(=O)N(C)[C@@H](CCC(C)C)C(N)=O` (HELM PEPTIDE1{R.P.R.[Nva].Y.[NC[C@H](N[*:1])C(=O)[*:2]].[CC(C)CC[C@@H](C(=O)[*:2])N(C)[*:1]].[am]}$$$$V2.0), the inhibition in assay [1] turned out to be 5%; in assay [2], 86%.

Take `CCC[C@H](NC(=O)[C@H](CCCNC(=N)N)N(C)C(=O)[C@@H]1CCCN1C(=O)[C@@H](N)CCCNC(=N)N)C(=O)N[C@@H](Cc1ccc(O)cc1)C(=O)N[C@@H](CN)C(=O)N[C@@H](CCC(C)C)C(N)=O` (HELM PEPTIDE1{R.P.[meR].[Nva].Y.[NC[C@H](N[*:1])C(=O)[*:2]].[CC(C)CC[C@H](N[*:1])C(=O)[*:2]].[am]}$$$$V2.0): the inhibition in assay [1] was 39%; in assay [2], 92%.

Consider `CCC[C@H](NC(=O)[C@H](CCCNC(=N)N)NC(=O)[C@@H]1CCCN1C(=O)CNCCCNC(=N)N)C(=O)N[C@@H](Cc1ccc(O)cc1)C(=O)N[C@@H](CN)C(=O)N[C@@H](CCC(C)C)C(N)=O` (H-[Gly(N-(CH2)3-guanidino)]PR[Nva]Y[Dap][hLeu]-NH2), for which the inhibition in assay [1] amounted to 32%; in assay [2] it was 95%.

On to `CCC[C@H](NC(=O)[C@H](CCCNC(=N)N)NC(=O)[C@@H]1CCCN1C(=O)[C@H](CCCNC(=N)N)NC(C)=O)C(=O)N(CC(=O)N[C@@H](CN)C(=O)N[C@@H](CCC(C)C)C(=O)O)Cc1ccc(O)cc1` (Ac-RPR[Nva][Gly(N-4-hydroxybenzyl)][Dap][hLeu]-OH), for which, in assay [2], the inhibition turned out to be 28%.

Consider `CCC[C@H](NC(=O)[C@H](CCCNC(=N)N)NC(=O)[C@@H]1CCCN1C(=O)[C@@H](N)CCCNC(=N)N)C(=O)N(C)[C@@H](Cc1ccc(O)cc1)C(=O)N[C@@H](CN)C(=O)N[C@@H](CCC(C)C)C(N)=O` (HELM PEPTIDE1{R.P.R.[Nva].[meY].[NC[C@H](N[*:1])C(=O)[*:2]].[CC(C)CC[C@H](N[*:1])C(=O)[*:2]].[am]}$$$$V2.0), for which the figures for the inhibition in assay [1] and in assay [2] were 13% and 88%, respectively.

With `CCC[C@H](NC(=O)[C@H](CCCNC(=N)N)NC(=O)[C@@H]1CCCN1C(=O)[C@H](CCCNC(=N)N)NC(C)=O)C(=O)N[C@@H](Cc1ccc(O)cc1)C(=O)N[C@@H](CN)C(=O)N[C@@H](CCC(C)C)C(=O)O` (HELM PEPTIDE1{[ac].R.P.R.[Nva].Y.[NC[C@H](N[*:1])C(=O)[*:2]].[CC(C)CC[C@H](N[*:1])C(=O)O]}$$$$V2.0), the inhibition in assay [2] was found to be 66%.

As for `CCC[C@@H](C(=O)N[C@@H](Cc1ccc(O)cc1)C(=O)N[C@@H](CN)C(=O)N[C@@H](CCC(C)C)C(N)=O)N(C)C(=O)[C@H](CCCNC(=N)N)NC(=O)[C@@H]1CCCN1C(=O)[C@@H](N)CCCNC(=N)N` (H-RPR[NMeNva]Y[Dap][hLeu]-NH2), in assay [2], the inhibition came out at 62%.

For `CCCN(CC(=O)N[C@@H](Cc1ccc(O)cc1)C(=O)N[C@@H](CN)C(=O)N[C@@H](CCC(C)C)C(N)=O)C(=O)[C@H](CCCNC(=N)N)NC(=O)[C@@H]1CCCN1C(=O)[C@@H](N)CCCNC(=N)N` (H-RPR[NPrGly]Y[Dap][hLeu]-NH2), the inhibition in assay [2] is 16%.

Turning to `CCC[C@H](NC(=O)[C@H](CCCNC(=N)N)N(C)C(=O)[C@@H]1CCCN1C(=O)[C@@H](N)CCCNC(=N)N)C(=O)N[C@@H](Cc1ccc(O)cc1)C(=O)N[C@@H](CN)C(=O)N[C@@H](CCC(C)C)C(=O)O` (HELM PEPTIDE1{R.P.[meR].[Nva].Y.[NC[C@H](N[*:1])C(=O)[*:2]].[CC(C)CC[C@H](N[*:1])C(=O)O]}$$$$V2.0), the inhibition in assay [2] was 42%.

As for `CCC[C@H](NC(=O)CN(CCCNC(=N)N)C(=O)[C@@H]1CCCN1C(=O)[C@@H](N)CCCNC(=N)N)C(=O)N[C@@H](Cc1ccc(O)cc1)C(=O)N[C@@H](CN)C(=O)N[C@@H](CCC(C)C)C(N)=O` (H-RP[Gly(N-(CH2)3-guanidino)][Nva]Y[Dap][hLeu]-NH2), the inhibition in assay [2] worked out at 30%.

In the case of `CCC[C@H](NC(=O)[C@H](CCCNC(=N)N)NC(=O)[C@@H]1CCCN1C(=O)[C@H](CCCNC(=N)N)NC(C)=O)C(=O)N[C@@H](Cc1ccc(O)cc1)C(=O)N[C@@H](CN)C(=O)N(CC(=O)O)CC(C)CC` (stereo not given in full) (HELM PEPTIDE1{[ac].R.P.R.[Nva].Y.[NC[C@H](N[*:1])C(=O)[*:2]].[CCC(C)CN(CC(=O)O)[*:1]]}$$$$V2.0), the inhibition in assay [2] is 4%.

In the case of `CCC[C@H](NC(=O)[C@H](CCCNC(=N)N)NC(=O)[C@@H]1CCCN1C(=O)[C@H](CCCNC(=N)N)NC(C)=O)C(=O)N(CC(=O)N[C@@H](CN)C(=O)N[C@@H](CCC(C)C)C(N)=O)Cc1ccc(O)cc1` (Ac-RPR[Nva][Gly(N-4-hydroxybenzyl)][Dap][hLeu]-NH2), the inhibition in assay [2] came to 49%.

Regarding `CCC[C@H](NC(=O)[C@H](CCCNC(=N)N)NC(=O)[C@@H]1CCCN1C(=O)[C@@H](N)CCCNC(=N)N)C(=O)N(CC(=O)N[C@@H](CN)C(=O)N[C@@H](CCC(C)C)C(N)=O)Cc1ccc(O)cc1` (H-RPR[Nva][Gly(N-4-hydroxybenzyl)][Dap][hLeu]-NH2), the inhibition in assay [1] was 23%; in assay [2] it was 85%.

Consider `CCC[C@H](NC(=O)[C@H](CCCNC(=N)N)NC(=O)[C@@H]1CCCN1C(=O)[C@@H](N)CCCNC(=N)N)C(=O)N[C@@H](Cc1ccc(O)cc1)C(=O)N(C)[C@@H](CN)C(=O)N[C@@H](CCC(C)C)C(=O)O` (HELM PEPTIDE1{R.P.R.[Nva].Y.[CN([C@@H](CN)C(=O)[*:2])[*:1]].[CC(C)CC[C@H](N[*:1])C(=O)O]}$$$$V2.0), for which the inhibition in assay [2] amounted to 0%.

Turning to `CCC[C@H](NC(=O)[C@H](CCCNC(=N)N)NC(=O)[C@@H]1CCCN1C(=O)[C@H](CCCNC(=N)N)NC(C)=O)C(=O)N[C@@H](Cc1ccc(O)cc1)C(=O)N[C@@H](CN)C(=O)N(C)[C@@H](CCC(C)C)C(=O)O` (HELM PEPTIDE1{[ac].R.P.R.[Nva].Y.[NC[C@H](N[*:1])C(=O)[*:2]].[CC(C)CC[C@@H](C(=O)O)N(C)[*:1]]}$$$$V2.0), the inhibition in assay [2] amounted to 1%.

Take `CCC[C@H](NC(=O)[C@H](CCCNC(=N)N)NC(=O)[C@@H]1CCCN1C(=O)[C@H](CCCNC(=N)N)NC(C)=O)C(=O)N[C@@H](Cc1ccc(O)cc1)C(=O)N[C@@H](CN)C(=O)N[C@@H](CCC(C)C)C(N)=O` (HELM PEPTIDE1{[ac].R.P.R.[Nva].Y.[NC[C@H](N[*:1])C(=O)[*:2]].[CC(C)CC[C@H](N[*:1])C(=O)[*:2]].[am]}$$$$V2.0): the inhibition in assay [1] is 45%; in assay [2], 92%.

For the molecule `CCC[C@H](NC(=O)[C@H](CCCNC(=N)N)NC(=O)[C@@H]1CCCN1C(=O)[C@H](CCCNC(=N)N)NC(C)=O)C(=O)N[C@@H](Cc1ccc(O)cc1)C(=O)N[C@@H](CN)C(=O)N(CC(N)=O)CC(C)CC` (stereo not given in full) (HELM PEPTIDE1{[ac].R.P.R.[Nva].Y.[NC[C@H](N[*:1])C(=O)[*:2]].[CCC(C)CN(CC(=O)[*:2])[*:1]].[am]}$$$$V2.0), the inhibition in assay [2] stood at 1%.

In the case of `CCC[C@H](NC(=O)[C@H](CCCNC(=N)N)NC(=O)[C@@H]1CCCN1C(=O)[C@H](CCCNC(=N)N)NC(C)=O)C(=O)N[C@@H](Cc1ccc(O)cc1)C(=O)N(C)[C@@H](CN)C(=O)N[C@@H](CCC(C)C)C(N)=O` (HELM PEPTIDE1{[ac].R.P.R.[Nva].Y.[CN([C@@H](CN)C(=O)[*:2])[*:1]].[CC(C)CC[C@H](N[*:1])C(=O)[*:2]].[am]}$$$$V2.0), the inhibition in assay [2] is 33%.

In the case of `CCCN(CC(=O)N[C@@H](Cc1ccc(O)cc1)C(=O)N[C@@H](CN)C(=O)N[C@@H](CCC(C)C)C(N)=O)C(=O)[C@H](CCCNC(=N)N)NC(=O)[C@@H]1CCCN1C(=O)[C@H](CCCNC(=N)N)NC(C)=O` (Ac-RPR[NPrGly]Y[Dap][hLeu]-NH2), in assay [2], the inhibition was determined as 0%.

On to `CCC[C@H](NC(=O)[C@H](CCCNC(=N)N)NC(=O)[C@@H]1CCCN1C(=O)[C@H](CCCNC(=N)N)NC(C)=O)C(=O)N[C@@H](Cc1ccc(O)cc1)C(=O)N(C)[C@@H](CN)C(=O)N[C@@H](CCC(C)C)C(=O)O` (HELM PEPTIDE1{[ac].R.P.R.[Nva].Y.[CN([C@@H](CN)C(=O)[*:2])[*:1]].[CC(C)CC[C@H](N[*:1])C(=O)O]}$$$$V2.0), for which the inhibition in assay [2] amounted to 1%.

For the molecule `CCC[C@H](NC(=O)[C@H](CCCNC(=N)N)NC(=O)[C@@H]1CCCN1C(=O)[C@@H](N)CCCNC(=N)N)C(=O)N[C@@H](Cc1ccc(O)cc1)C(=O)N(C)[C@@H](CN)C(=O)N[C@@H](CCC(C)C)C(N)=O` (HELM PEPTIDE1{R.P.R.[Nva].Y.[CN([C@@H](CN)C(=O)[*:2])[*:1]].[CC(C)CC[C@H](N[*:1])C(=O)[*:2]].[am]}$$$$V2.0), the inhibition in assay [2] turned out to be 75%.

Regarding `CCC[C@H](NC(=O)[C@H](CCCNC(=N)N)NC(=O)[C@@H]1CCCN1C(=O)[C@H](CCCNC(=N)N)NC(C)=O)C(=O)N(C)[C@@H](Cc1ccc(O)cc1)C(=O)N[C@@H](CN)C(=O)N[C@@H](CCC(C)C)C(N)=O` (HELM PEPTIDE1{[ac].R.P.R.[Nva].[meY].[NC[C@H](N[*:1])C(=O)[*:2]].[CC(C)CC[C@H](N[*:1])C(=O)[*:2]].[am]}$$$$V2.0), the inhibition in assay [2] stood at 40%.

For the molecule `CCC[C@H](NC(=O)[C@H](CCCNC(=N)N)NC(=O)[C@@H]1CCCN1C(=O)[C@H](CCCNC(=N)N)NC(C)=O)C(=O)N[C@@H](Cc1ccc(O)cc1)C(=O)N[C@@H](CN)C(=O)N(C)[C@@H](CCC(C)C)C(N)=O` (HELM PEPTIDE1{[ac].R.P.R.[Nva].Y.[NC[C@H](N[*:1])C(=O)[*:2]].[CC(C)CC[C@@H](C(=O)[*:2])N(C)[*:1]].[am]}$$$$V2.0), the inhibition in assay [2] worked out at 29%.

For the molecule `CCC[C@H](NC(=O)[C@H](CCCNC(=N)N)NC(=O)[C@@H]1CCCN1C(=O)[C@@H](N)CCCNC(=N)N)C(=O)N[C@@H](Cc1ccc(O)cc1)C(=O)N[C@@H](CN)C(=O)N(CC(N)=O)CC(C)CC` (stereo not given in full) (HELM PEPTIDE1{R.P.R.[Nva].Y.[NC[C@H](N[*:1])C(=O)[*:2]].[CCC(C)CN(CC(=O)[*:2])[*:1]].[am]}$$$$V2.0), in assay [2], the inhibition stood at 39%.
